Test results reported in ChEMBL document CHEMBL3351496, “Inhibition of the ANT(2")-Ia resistance enzyme and rescue of aminoglycoside antibiotic activity by synthetic α-hydroxytropolones” (Bioorg Med Chem Lett, 2014).
pIC50, pKi: −log10 of the molar value. Activity calls are given as the source filed them. No cut-off for these calls is given here.

Key:
Escherichia coli [1] = experiment: Antibacterial activity against Escherichia coli BW25113 expressing 2''-O-adenylyltransferase 1a with aadB gene into pGDP4 vector by checkerboard analysis in presence of gentamycin; assay type: functional
How it was run: (§1)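 Hyper-permeable E. coli BW25113 made gentamicin-resistant by cloning aadB (ANT(2″)-Ia) into pGDP4. Cells were exposed to serial dilutions of gentamicin crossed with serial dilutions of α-hydroxytropolone in checkerboard format. Growth was scored to give the gentamicin MIC at each inhibitor level and the FICI. Cell survival, as fraction of cells remaining, was scored at the inhibitor-alone concentrations.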

[2] = Inhibition of Escherichia coli BL21 (lambda DE3) 2''-O-adenylyltransferase 1a by EnzChek pyrophosphate assay
How it was run: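 ANT(2″)-Ia overexpressed in E. coli BL21 (λDE3) and purified. Adenylation of kanamycin B followed by detecting the pyrophosphate by-product in 96-well format. ATP at 25 μM. Duplicate serial dilutions of inhibitor; IC50 taken from the dose curves.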

[3] = Binding affinity to Escherichia coli BL21 (lambda DE3) 2''-O-adenylyltransferase 1a by ATP-competitive inhibition assay
How it was run: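 Purified ANT(2″)-Ia expressed in E. coli BL21 (λDE3). Pyrophosphate from kanamycin B adenylation detected by coupled pyrophosphate assay. Ki derived from dose curves with carefully maintained ATP and kanamycin B concentrations. Run only on compounds with IC50 < 200 μM.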

Escherichia coli [4] = experiment: Inhibition of Escherichia coli W677/JR76.2 2''-O-adenylyltransferase 1a using [14C]ATP at 55 uM by liquid scintillation counting analysis
Escherichia coli [5] = experiment: Inhibition of Escherichia coli W677/JR76.2 2''-O-adenylyltransferase 1a using [14C]ATP at 550 uM by liquid scintillation counting analysis
Escherichia coli [6] = experiment: Inhibition of Escherichia coli W677/JR76.2 2''-O-adenylyltransferase 1a using [14C]ATP at 5.5 uM by liquid scintillation counting analysis
Escherichia coli [7] = experiment: Antibacterial activity against Escherichia coli BW25113 expressing 2''-O-adenylyltransferase 1a with aadB gene into pGDP4 vector assessed as gentamycin MIC at 12 uM by checkerboard analysis; assay type: functional; how it was run: as §1
Escherichia coli [8] = experiment: Antibacterial activity against Escherichia coli BW25113 expressing 2''-O-adenylyltransferase 1a with aadB gene into pGDP4 vector assessed as cell remain at 50 uM; assay type: functional; how it was run: as §1
Escherichia coli [9] = experiment: Antibacterial activity against wild type Escherichia coli BW25113; assay type: functional, organism-based
How it was run: (§2)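 Gentamicin alone was serially diluted to find its MIC (μg/mL). This was done against E. coli BW25113 carrying aadB in pGDP4 and against wild-type BW25113 without the plasmid.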

Escherichia coli [10] = experiment: Antibacterial activity against Escherichia coli BW25113 expressing 2''-O-adenylyltransferase with aadB gene into pGDP4 vector; assay type: functional, organism-based; how it was run: as §2
Escherichia coli [11] = experiment: Antibacterial activity against Escherichia coli BW25113 expressing 2''-O-adenylyltransferase 1d with aadB gene into pGDP4 vector by checkerboard analysis in presence of gentamycin; assay type: functional
Escherichia coli [12] = experiment: Inhibition of Escherichia coli W677/JR76.2 2''-O-adenylyltransferase 1a using [14C]ATP at 730 uM by liquid scintillation counting analysis
Escherichia coli [13] = experiment: Inhibition of Escherichia coli W677/JR76.2 2''-O-adenylyltransferase 1a using [14C]ATP at 73 uM by liquid scintillation counting analysis
Escherichia coli [14] = experiment: Inhibition of Escherichia coli W677/JR76.2 2''-O-adenylyltransferase 1a using [14C]ATP at 7.3 uM by liquid scintillation counting analysis
Escherichia coli [15] = experiment: Antibacterial activity against Escherichia coli BW25113 expressing 2''-O-adenylyltransferase 1a with aadB gene into pGDP4 vector assessed as cell death at 50 uM; assay type: functional, organism-based; how it was run: as §1

## Cc1cc(O)c(=O)c(O)cc1-c1ccc(Cl)cc1
Escherichia coli [1]
  fractional inhibitory concentration index (FICI): 2
[2]
  pIC50: 5.00
[3]
  pKi: 5.16

## CCOC(=O)c1cc(O)c(=O)c(O)cc1C
[2]
  pIC50: < 3.70

## Cc1cc(O)c(=O)c(O)cc1-c1ccc(C(F)(F)F)cc1
[2]
  pIC50: < 3.70

## Cc1cc(O)c(=O)c(O)cc1C(=O)CC1CCCCC1
[2]
  pIC50: < 3.70

## COC(=O)c1c(CCl)cc(O)c(=O)c(O)c1C(=O)OC
[2]
  pIC50: < 3.70

## Cc1cc(O)c(=O)c(O)cc1-c1cccc2ccccc12
[2]
  pIC50: < 3.70

## COc1cc(C)c(-c2ccc([N+](=O)[O-])cc2)cc(O)c1=O
[2]
  pIC50: < 3.70

## O=c1c(O)ccccc1O
Escherichia coli [4]
  inhibition: 78%
Escherichia coli [5]
  inhibition: 100%
Escherichia coli [6]
  inhibition: 8%

## Cc1cc(O)c(=O)c(O)cc1C(=O)C1CCCCC1
[2]
  pIC50: < 3.70

## COc1cc(C)c(C(C)=O)cc(O)c1=O
[2]
  pIC50: < 3.70

## CC(=O)c1cc(O)c(=O)c(O)cc1C
Escherichia coli [7]
  MIC: 32 µg/mL
Escherichia coli [8]
  Activity: 80%
Escherichia coli [1]
  fractional inhibitory concentration index (FICI): 0.187
[2]
  pIC50: 4.30
[3]
  pKi: 4.54

## COCc1cc(O)c(=O)c(O)c(C(=O)OC)c1C(=O)OC
[2]
  pIC50: < 3.70

## Cc1cc(O)c(=O)c(O)cc1-c1ccc([N+](=O)[O-])cc1
Escherichia coli [1]
  fractional inhibitory concentration index (FICI): 0.5
[2]
  pIC50: 4.70
[3]
  pKi: 4.67

## Cc1cc(O)c(=O)c(O)cc1-c1ccccc1
Escherichia coli [1]
  fractional inhibitory concentration index (FICI): 2
[2]
  pIC50: 3.93
[3]
  pKi: 4.60

## GENTAMICIN
Escherichia coli [9]
  MIC: 0.25 µg/mL
Escherichia coli [10]
  MIC: 64 µg/mL

## Cc1cc(O)c(=O)c(O)cc1-c1ccc(-c2ccccc2)cc1
[2]
  pIC50: < 3.70

## Cc1cc(O)c(=O)c(O)cc1C(=O)c1ccccc1
[2]
  pIC50: < 3.70

## Cc1cc(O)c(=O)c(O)cc1-c1ccc(Br)cc1
Escherichia coli [1]
  fractional inhibitory concentration index (FICI): 1
[2]
  pIC50: 5.10
[3]
  pKi: 5.24

## Cc1cc(O)c(=O)c(O)cc1C(=O)C(C)C
Escherichia coli [1]
  fractional inhibitory concentration index (FICI): 0.375
[2]
  pIC50: 4.14
[3]
  pKi: 4.72

## Cc1cc(O)c(=O)c(O)cc1-c1ccc2ccccc2c1
[2]
  pIC50: < 3.70

## COC(=O)c1c(C)cc(O)c(=O)c(O)c1C(=O)OC
[2]
  pIC50: < 3.70

## CC(C)c1ccc(O)c(=O)c(O)c1 [BETA-THUJAPLICINOL]
Escherichia coli [11]
  fractional inhibitory concentration index (FICI): 3
Escherichia coli [7]
  MIC: 8 µg/mL
Escherichia coli [12]
  inhibition: 100%
Escherichia coli [13]
  inhibition: 76%
Escherichia coli [1]
  fractional inhibitory concentration index (FICI): 0.375
[2]
  pIC50: 5.18
[3]
  pKi: 5.19
Escherichia coli [14]
  inhibition: 31%
Escherichia coli [15]
  Activity: Active
